According to ChEMBL document CHEMBL4138263, “Taburnaemines A-I, Cytotoxic Vobasinyl-Iboga-Type Bisindole Alkaloids from Tabernaemontana corymbosa” (J Nat Prod, 2018):

Columns and labels:
Format in all cases: functional, cell-based
KB = test: Antiproliferative activity against human KB cells after 72 hrs by sulforhodamine B assay
Outline: (§1)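 Cells grown in RPMI-1640 with 2 mM L-glutamine, 25 mM HEPES, 10% FBS, streptomycin and penicillin; seeded at 4000–12 000 cells per well and exposed to compounds for 72 h. Fixed in 10% trichloroacetic acid, stained with 0.04% SRB, bound dye dissolved in 10 mM Tris base, absorbance read at 515 nm. IC50 from at least three independent experiments run in duplicate.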

[1] = Antiproliferative activity against human KBVIN cells after 72 hrs by sulforhodamine B assay; outline: as §1
MDA-MB-231 = test: Antiproliferative activity against human MDA-MB-231 cells after 72 hrs by sulforhodamine B assay; settings: MDA-MB-231, 72 h; outline: as §1
MCF7 = test: Antiproliferative activity against human MCF7 cells after 72 hrs by sulforhodamine B assay; settings: MCF7, 72 h; outline: as §1
A549 = test: Antiproliferative activity against human A549 cells after 72 hrs by sulforhodamine B assay; settings: A549, 72 h; outline: as §1

Structure (SMILES)	IC50 (KB)	IC50 [1]	IC50 (MDA-MB-231)	IC50 (MCF7)	IC50 (A549)
C/C=C1/CN(C)[C@H]2Cc3c([nH]c4ccccc34)[C@H](c3c(OC)ccc4c5c([nH]c34)[C@]3(C(=O)OC)C[C@H]4C[C@H](CC)[C@@H]3N(CC5)[C@@H]4CO)C[C@H]1[C@]2(CO)C(=O)OC	4.5 µM	4.9 µM	4.5 µM	4.9 µM	4.3 µM
C/C=C1/CN(C)[C@H]2Cc3c([nH]c4ccccc34)[C@H](c3ccc4[nH]c5c(c4c3)CCN3C[C@@H]4C[C@H](CC)[C@H]3[C@@]5(C(=O)OC)C4)C[C@H]1[C@]2(CO)C(=O)OC	6.7 µM	8.3 µM	5.2 µM	> 10 µM	9.8 µM
C/C=C1/CN(C)[C@H]2Cc3c([nH]c4ccccc34)[C@H](c3cc4[nH]c5c(c4cc3OC)CCN3C[C@H]4C[C@H](CC)[C@H]3[C@H]5C4)C[C@H]1[C@@H]2C(=O)OC	4.8 µM	4.4 µM	4.5 µM	4.7 µM	4.3 µM
CC(=O)O[C@H]1C(=O)[C@@]2(C)[C@H]([C@H](OC(=O)c3ccccc3)[C@]3(O)C[C@H](OC(=O)[C@H](O)[C@@H](NC(=O)c4ccccc4)c4ccccc4)C(C)=C1C3(C)C)[C@]1(OC(C)=O)CO[C@@H]1C[C@@H]2O [PACLITAXEL]	0.0036 µM	2.36 µM	0.007 µM	0.0088 µM	0.0045 µM
C/C=C1/CN(C)[C@H]2Cc3c([nH]c4ccccc34)[C@H](c3c(OC)ccc4c5c([nH]c34)[C@]3(C(=O)OC)C[C@H]4C[C@H](CC)[C@@H]3N3C[C@@H]5O[C@H]43)C[C@H]1[C@]2(CO)C(=O)OC	4.8 µM	4.7 µM	4.8 µM	5.6 µM	5.3 µM
C/C=C1/CN(C)[C@H]2Cc3c([nH]c4ccccc34)[C@H](c3cc4c5c([nH]c4cc3OC)[C@]3(C(=O)OC)C[C@@H]4C[C@H](CC)[C@@H]3N(CC5)[C@@H]4CC(C)=O)C[C@H]1[C@]2(CO)C(=O)OC	5 µM	5.1 µM	4.8 µM	6.1 µM	5.6 µM
CC[C@H]1C[C@H]2CN3CC[C@@]4(O)C(=Nc5cc(OC)c([C@@H]6C[C@H]7[C@@]8(C(=O)OC)CO[C@H](N(C)[C@H]8Cc8c6[nH]c6ccccc86)[C@@]76O[C@H]6C)cc54)[C@](C(=O)OC)(C2)[C@H]13	4.7 µM	4.8 µM	4.5 µM	4.6 µM	4.3 µM
CC[C@]1(O)C[C@@H]2CN(CCc3c([nH]c4ccccc34)[C@@](C(=O)OC)(c3cc4c(cc3OC)N(C)[C@H]3[C@@](O)(C(=O)OC)[C@H](OC(C)=O)[C@]5(CC)C=CCN6CC[C@]43[C@@H]65)C2)C1 [VINBLASTINE]	0.0044 µM	2.48 µM	0.032 µM	0.0073 µM	0.023 µM
C/C=C1/CN(C)[C@H]2Cc3c([nH]c4ccccc34)C(c3c(OC)ccc4c5c([nH]c34)[C@]3(C(=O)OC)C[C@@H]4C[C@H](CC)[C@@H]3N(CC5)C4)C[C@H]1[C@@H]2C(=O)OC (stereo not given in full)	5 µM	4.1 µM	5.2 µM	5.6 µM	4.4 µM
C/C=C1/CN(C)[C@H]2Cc3c([nH]c4ccccc34)[C@H](c3cc4c5c([nH]c4cc3OC)[C@]3(C(=O)OC)C[C@@H]4C[C@H](CC)[C@@H]3N(CC5)[C@@H]4CC(C)=O)C[C@H]1[C@@]2(CO)C(=O)OC	4.6 µM	4.4 µM	3.2 µM	4.4 µM	4.4 µM
C/C=C1/CN(C)[C@H]2Cc3c([nH]c4ccccc34)[C@H](c3c(OC)ccc4c5c([nH]c34)[C@]3(C(=O)OC)C[C@@H]4C[C@H](CC)[C@@H]3N(CC5)C4)C[C@H]1[C@@]2(CO)C(=O)OC	4.3 µM	4.7 µM	4.8 µM	4.8 µM	3.5 µM
CC[C@H]1C[C@@H]2C[C@@]3(C(=O)OC)c4[nH]c5c([C@@H]6C[C@H]7[C@@]8(C(=O)OC)CO[C@H](N(C)[C@H]8Cc8c6[nH]c6ccccc86)[C@@]76O[C@H]6C)c(OC)ccc5c4CCN(C2=O)[C@@H]13	5.7 µM	5.8 µM	8.2 µM	8.3 µM	5.9 µM
C/C=C1/CN2COC[C@]3(C(=O)OC)[C@@H]1C[C@@H](c1c(OC)ccc4c5c([nH]c14)[C@]1(C(=O)OC)C[C@H]4C[C@H](CC)[C@@H]1N(CC5)[C@@H]4CO)c1[nH]c4ccccc4c1C[C@H]23	4.8 µM	4.9 µM	5.1 µM	6 µM	4.7 µM
C/C=C1/CN(C)[C@H]2Cc3c([nH]c4ccccc34)[C@H](c3c(OC)ccc4c5c([nH]c34)[C@]3(C(=O)OC)C[C@H]4C[C@H](CC)[C@@H]3N(CC5)C4)C[C@H]1[C@]2(CO)C(=O)OC	4.2 µM	4.1 µM	4.8 µM	5.3 µM	4.5 µM
CC[C@H]1C[C@@H]2C[C@@]3(C(=O)OC)c4[nH]c5c([C@@H]6C[C@H]7[C@@]8(C(=O)OC)CO[C@H](N(C)[C@H]8Cc8c6[nH]c6ccccc86)[C@]76O[C@@H]6C)c(OC)ccc5c4CCN([C@@H]2CC(C)=O)[C@@H]13	> 10 µM	> 10 µM	> 10 µM	> 10 µM	> 10 µM
C/C=C1/CN2COC[C@]3(C(=O)OC)[C@@H]1C[C@@H](c1c(OC)ccc4c1N=C1[C@]5(C(=O)OC)C[C@H]6C[C@H](CC)[C@@H]5N(CC[C@]14O)C6)c1[nH]c4ccccc4c1C[C@H]23	4.5 µM	4.7 µM	8.2 µM	6.5 µM	4.9 µM
CC[C@H]1C[C@@H]2C[C@@]3(C(=O)OC)c4[nH]c5c([C@@H]6C[C@H]7[C@@]8(C(=O)OC)CO[C@H](N(C)[C@H]8Cc8c6[nH]c6ccccc86)[C@@]76O[C@H]6C)c(OC)ccc5c4CCN([C@@H]2CC(C)=O)[C@@H]13	7.4 µM	6.6 µM	7.7 µM	> 10 µM	8.6 µM
C/C=C1/CN2COC[C@@]3(C(=O)OC)[C@@H]1C[C@@H](c1cc4c5c([nH]c4cc1OC)[C@]1(C(=O)OC)C[C@@H]4C[C@H](CC)[C@@H]1N(CC5)C4)c1[nH]c4ccccc4c1C[C@H]23	4.3 µM	4.4 µM	4.5 µM	4.8 µM	4.3 µM
C/C=C1/CN(C)[C@H]2Cc3c([nH]c4ccccc34)[C@H](c3cc4c(cc3OC)N=C3[C@]5(C(=O)OC)C[C@H]6C[C@H](CC)[C@@H]5N(CC[C@@]34O)C6)C[C@H]1[C@]2(CO)C(=O)OC	2.7 µM	2.6 µM	2.8 µM	3 µM	3.1 µM
